The target in assay [1] is Mu-type opioid receptor (Cavia porcellus, UniProt P97266). Description: In vitro inhibition of electrically evoked contractions in guinea pig ileum longitudinal muscle myenteric plexus. Type of assay: functional, tissue-based. In a few lines: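 Longitudinal muscle–myenteric plexus strips from male Hartley guinea pigs (150–400 g) in 37 °C Krebs bicarbonate gassed with 95% O2/5% CO2. Transmural stimulation at 0.1 Hz, 0.4-ms pulses, supramaximal voltage. Bestatin, bacitracin and captopril added 3 min before cumulative peptide doses. Inhibition compares contraction height 3 min post-dose with the 1-min pre-dose mean.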
Mu-type opioid receptor (Cavia porcellus, UniProt P97266), sequence (P97266 whole entry): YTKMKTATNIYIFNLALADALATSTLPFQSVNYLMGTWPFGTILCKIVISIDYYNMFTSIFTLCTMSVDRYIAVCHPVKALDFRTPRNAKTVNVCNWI

In assay [2] the target is Mu-type opioid receptor (Rattus norvegicus, UniProt P33535). Description: Inhibition of [3H]CTOP binding to rat brain homogenate mu-opioid receptor. In a few lines: (§1)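 Whole brain membranes from male Sprague-Dawley rats, preincubated 30 min at 25 °C to remove endogenous opioids. Incubated 180 min at 25 °C with 0.75 nM [3H][p-ClPhe4]DPDPE (δ) or 0.5 nM [3H]CTOP (μ). Buffer was 50 mM Tris-HCl pH 7.4 with BSA, bacitracin, bestatin, captopril and toluenesulfonyl fluoride. Rapid filtration and scintillation counting. Duplicates, ≥3 experiments, nonlinear least-squares fit.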
Mu-type opioid receptor (Rattus norvegicus, UniProt P33535), sequence (P33535 whole entry): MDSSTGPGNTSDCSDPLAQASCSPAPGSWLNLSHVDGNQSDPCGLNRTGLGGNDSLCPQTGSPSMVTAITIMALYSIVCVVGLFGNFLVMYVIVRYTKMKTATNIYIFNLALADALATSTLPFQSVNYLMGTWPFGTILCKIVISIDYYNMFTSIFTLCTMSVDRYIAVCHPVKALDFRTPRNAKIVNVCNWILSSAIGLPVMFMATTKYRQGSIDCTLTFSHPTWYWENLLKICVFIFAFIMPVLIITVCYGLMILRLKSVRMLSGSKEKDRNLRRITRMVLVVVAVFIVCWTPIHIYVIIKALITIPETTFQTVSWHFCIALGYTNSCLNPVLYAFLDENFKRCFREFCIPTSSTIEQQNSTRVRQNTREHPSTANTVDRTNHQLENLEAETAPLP

The target in assay [3] is Delta-type opioid receptor (Mus musculus, UniProt P32300). Description: In vitro inhibition of electrically induced smooth muscle contractions of mouse vas deferens. The class given is functional, tissue-based.
Delta-type opioid receptor (Mus musculus, UniProt P32300), sequence (P32300 whole entry): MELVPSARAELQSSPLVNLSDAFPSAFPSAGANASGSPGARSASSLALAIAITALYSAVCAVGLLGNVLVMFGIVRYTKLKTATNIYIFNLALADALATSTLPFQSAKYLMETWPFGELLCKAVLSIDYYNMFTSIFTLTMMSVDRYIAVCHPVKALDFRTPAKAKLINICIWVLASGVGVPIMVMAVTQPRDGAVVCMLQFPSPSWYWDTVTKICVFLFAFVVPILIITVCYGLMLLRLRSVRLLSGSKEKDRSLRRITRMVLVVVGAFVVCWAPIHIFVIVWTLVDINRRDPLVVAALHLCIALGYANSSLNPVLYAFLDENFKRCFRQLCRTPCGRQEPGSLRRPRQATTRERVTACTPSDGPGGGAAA
Assay [4] has as its target Delta-type opioid receptor (Rattus norvegicus, UniProt P33533). Description: Inhibition of [3H][p-Cl-Phe-][…] binding to rat brain homogenate delta-opioid receptor. In a few lines:
as §1

Assay [5] in a line: Selectivity ratio against guinea pig ileum and mouse vas deferens contractions. The class given is functional.
The target in assay [6] is Delta-type opioid receptor (Mus musculus) (UniProt P32300). Description: In vitro percentage inhibition of electrically induced smooth muscle contractions of mouse vas deferens after the administration at 6000 nM. The class given is functional. The method in brief: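 Vasa deferentia from male ICR mice (25–30 g) in 37 °C magnesium-free Krebs bicarbonate gassed with 95% O2/5% CO2. Transmural stimulation at 0.1 Hz, 2.0-ms pulses, supramaximal voltage. Peptidase inhibitors (bestatin, bacitracin, captopril) given 3 min before peptide. Percent inhibition is the 1-min pre-dose mean contraction height against height 3 min after peptide. Run in duplicate, repeated two or three times.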
Delta-type opioid receptor (Mus musculus), sequence (P32300 whole entry): as above

In general, IC50 refers to the concentration that gives 50% inhibition. As usually defined, the inhibition is the change of the read-out against control, counted positive when it falls. A higher inhibition goes with a response far below the control.

Delta-type opioid receptor (Rattus norvegicus, UniProt P33533), sequence (P33533 whole entry): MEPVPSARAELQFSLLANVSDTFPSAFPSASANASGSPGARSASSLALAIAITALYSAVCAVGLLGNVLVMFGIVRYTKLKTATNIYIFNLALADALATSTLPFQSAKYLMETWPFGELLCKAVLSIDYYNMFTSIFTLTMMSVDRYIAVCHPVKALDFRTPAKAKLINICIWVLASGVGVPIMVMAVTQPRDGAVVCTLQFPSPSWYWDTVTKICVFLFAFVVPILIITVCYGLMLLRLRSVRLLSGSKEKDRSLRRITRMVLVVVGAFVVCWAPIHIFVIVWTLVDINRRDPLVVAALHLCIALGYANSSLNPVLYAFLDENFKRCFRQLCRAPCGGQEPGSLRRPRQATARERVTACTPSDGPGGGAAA

For the compound `CC(C)[C@H](NC(=O)[C@H]1NC(=O)[C@H](CC(=O)O)NC(=O)[C@H](Cc2ccccc2)NC(=O)[C@H](NC(=O)[C@@H](N)Cc2ccc(O)cc2)C(C)(C)SSC1(C)C)C(=O)NCC(N)=O` [listing 1 of 2 here], the IC50 on Mu-type opioid receptor [1] worked out at 68 µM; at Mu-type opioid receptor [2] it was 26 µM; in assay [3], 0.0063 µM; in assay [4], 0.0037 µM.
As to `CSCCC(NC(=O)[C@H](CC(C)C)NC(=O)[C@H](Cc1c[nH]cn1)NC(=O)[C@H](Cc1ccccc1)NC(=O)C(CCSC)NC(=O)[C@@H](N)Cc1ccc(O)cc1)C(=O)N[C@@H](CC(=O)O)C(N)=O` (stereo in doubt) [listing 1 of 2 here], the Selectivity in assay [5] was 12000.
For `CC(C)[C@H](NC(=O)[C@H]1NC(=O)[C@H](CC(=O)O)NC(=O)[C@H](Cc2ccccc2)NC(=O)[C@H](NC(=O)[C@@H](N)Cc2ccc(O)cc2)CSSC1(C)C)C(=O)NCC(N)=O` [listing 1 of 2 here], the Selectivity in assay [5] was 4400.
Still for that read-out and setting: then `CC(C)[C@H](NC(=O)[C@H]1NC(=O)[C@H](CC(=O)O)NC(=O)[C@H](Cc2ccccc2)NC(=O)[C@H](NC(=O)[C@@H](N)Cc2ccc(O)cc2)C(C)(C)SSC1(C)C)C(=O)NCC(N)=O` [listing 2 of 2 here], with 11000.
As to `CSCCC(NC(=O)[C@H](CC(C)C)NC(=O)[C@H](Cc1c[nH]cn1)NC(=O)[C@H](Cc1ccccc1)NC(=O)C(CCSC)NC(=O)[C@@H](N)Cc1ccc(O)cc1)C(=O)N[C@@H](CC(=O)O)C(N)=O` (stereo in doubt) [listing 2 of 2 here], the IC50 at Mu-type opioid receptor [1] was found to be 3.4 µM; at Mu-type opioid receptor [2], 1.9 µM; in assay [3], 0.00028 µM; in assay [4] it was 0.00047 µM.
For the compound `CCCC[C@H](NC(=O)[C@H]1NC(=O)[C@H](Cc2c[nH]cn2)NC(=O)C(Cc2ccccc2)NC(=O)[C@H](NC(=O)[C@@H](N)Cc2ccc(O)cc2)C(C)(C)SSC1(C)C)C(=O)N[C@@H](CC(=O)O)C(=O)O` (single isomer, unassigned), the IC50 amounted to 4.5 µM against Mu-type opioid receptor [1], 1.9 µM on Mu-type opioid receptor [2] and 0.00511 µM in assay [4]. The compound also came in with an inhibition in assay [6] of 43.5%. Moreover, the Selectivity in assay [5] is less than 1.5.
Take `CCCC[C@H](NC(=O)[C@H]1NC(=O)[C@H](Cc2c[nH]cn2)NC(=O)C(Cc2ccccc2)NC(=O)[C@H](NC(=O)[C@@H](N)Cc2ccc(O)cc2)C(C)(C)SSC1(C)C)C(=O)N[C@@H](CC(=O)O)C(N)=O` (single isomer, unassigned): the IC50 against Mu-type opioid receptor [1] is 22 µM; on Mu-type opioid receptor [2] it was 10.2 µM; in assay [3], 0.0127 µM; in assay [4], 0.0034 µM. Also, the Selectivity in assay [5] stood at 1700.
In the case of `CCCC[C@H](NC(=O)[C@H]1NC(=O)[C@H](CC(=O)O)NC(=O)C(Cc2ccccc2)NC(=O)[C@H](NC(=O)[C@@H](N)Cc2ccc(O)cc2)C(C)(C)SSC1(C)C)C(=O)NCC(N)=O` (single isomer, unassigned), the IC50 at Mu-type opioid receptor [1] was found to be 137 µM; on Mu-type opioid receptor [2] it was 54.6 µM; in assay [3], 0.0088 µM; in assay [4], 0.00483 µM. Besides, the Selectivity in assay [5] is recorded as 16000.
On to `CC(C)[C@H](NC(=O)[C@H](CC(=O)O)NC(=O)[C@H](Cc1ccccc1)NC(=O)[C@@H](C)NC(=O)[C@@H](N)Cc1ccc(O)cc1)C(=O)N[C@H](C(=O)NCC(N)=O)C(C)C` (stereo in doubt; form 1) [DELTORPHIN C], for which half-maximal inhibition at Mu-type opioid receptor [1] (IC50) required 2.89 µM.
On to `CC(C)[C@H](NC(=O)[C@H]1NC(=O)[C@H](CC(=O)O)NC(=O)[C@H](Cc2ccccc2)NC(=O)[C@H](NC(=O)[C@@H](N)Cc2ccc(O)cc2)CSSC1(C)C)C(=O)NCC(N)=O` [listing 2 of 2 here], for which the IC50 on Mu-type opioid receptor [1] was 1.1 µM; on Mu-type opioid receptor [2] it was 3.76 µM; in assay [3], 0.00025 µM; in assay [4], 0.0022 µM.
For the compound `CC(C)[C@H](NC(=O)[C@@H]1CSSC[C@@H](NC(=O)[C@@H](N)Cc2ccc(O)cc2)C(=O)N[C@@H](Cc2ccccc2)C(=O)N[C@@H](CC(=O)O)C(=O)N1)C(=O)NCC(N)=O`, the Selectivity in assay [5] is 13.
Regarding `CC(C)[C@H](NC(=O)[C@@H]1NC(=O)[C@H](CC(=O)O)NC(=O)[C@H](Cc2ccccc2)NC(=O)[C@H](NC(=O)[C@@H](N)Cc2ccc(O)cc2)C(C)(C)SSC1(C)C)C(=O)NCC(N)=O` [listing 1 of 2 here], the IC50 at Mu-type opioid receptor [1] is 5.5 µM; on Mu-type opioid receptor [2], 1.2 µM; in assay [3], 0.92 µM; in assay [4], 0.21 µM.
For the compound `CC(C)C(NC(=O)[C@H]1NC(=O)[C@H](CO)NC(=O)C(Cc2ccccc2)NC(=O)[C@H](NC(=O)[C@@H](N)Cc2ccc(O)cc2)C(C)(C)SSC1(C)C)C(=O)NCC(N)=O` (single isomer, unassigned), the IC50 against Mu-type opioid receptor [1] was found to be 13.5 µM; at Mu-type opioid receptor [2] it was 3.3 µM; in assay [3], 0.0918 µM; in assay [4] it was 0.01 µM. In addition, the Selectivity in assay [5] is listed as 150.
For `CC(C)C(NC(=O)[C@H]1NC(=O)[C@H](CCC(=O)O)NC(=O)C(Cc2ccccc2)NC(=O)[C@H](NC(=O)[C@@H](N)Cc2ccc(O)cc2)C(C)(C)SSC1(C)C)C(=O)NCC(N)=O` (single isomer, unassigned) the same measures were 7.1 µM, 4.9 µM, 0.00224 µM, 0.0057 µM and 3200.
For the compound `CC(C)[C@H](NC(=O)[C@@H]1NC(=O)[C@H](CC(=O)O)NC(=O)[C@H](Cc2ccccc2)NC(=O)[C@H](NC(=O)[C@@H](N)Cc2ccc(O)cc2)C(C)(C)SSC1(C)C)C(=O)NCC(N)=O` [listing 2 of 2 here], the Selectivity in assay [5] was determined as 6.

These data come from ChEMBL document CHEMBL1127486, “Design of cyclic deltorphins and dermenkephalins with a disulfide bridge leads to analogues with high selectivity for delta-opioid receptors” (J Med Chem, 1994).
